One data set concerns NCI-H460. Nature of the data set: Cytotoxicity against human NCI-H460 cells. The format is cell-based. In outline: (§1)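 NCI 60 human tumour cell line screen, second stage at five concentrations (100, 10, 1.0, 0.1 and 0.01 μM). Continuous drug exposure for 48 h, with cell growth estimated by sulforhodamine B protein staining. GI50 is the drug concentration giving a 50% reduction in net protein increase relative to control cells over the incubation.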

The test system of another data set is 786-0. Nature of the data set: Cytotoxicity against human 786-0 cells. The format is cell-based. Put shortly: as §1
The test system of a further data set is CAKI-1. Put plainly: Anticancer activity against human Caki1 cells after 48 hrs by sulforhodamine B assay. The data set is classed as functional. As to conditions: CAKI-1, 48 h. Put shortly:
(§2)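 NCI 60-cell-line in vitro screen, second stage: five concentration levels (100, 10, 1.0, 0.1 and 0.01 μM) with 48 h continuous drug exposure. Cell growth was estimated by sulforhodamine B protein staining. GI50 is the drug concentration that gives a 50% reduction in net protein increase relative to control cells over the incubation.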
Background: Sulforhodamine B stains cellular protein and so reports cell mass.

The subject of a further data set is NCI/ADR-RES. Put plainly: Anticancer activity against human NCI/ADR-RES cells after 48 hrs by sulforhodamine B assay. The data set is classed as functional. Put shortly:
as §2

In another data set the test system is Hs-578T. Nature of the data set: Anticancer activity against human Hs578T cells after 48 hrs by sulforhodamine B assay. The data set is classed as functional. Put shortly: as §2
The subject of the next data set is DU-145. Nature of the data set: Anticancer activity against human DU145 cells after 48 hrs by sulforhodamine B assay. The format is functional. To be noted: DU-145, 48 h. Put shortly: as §2
In the next data set the test system is SK-MEL-28. Put plainly: Cytotoxicity against human SK-MEL-28 cells. The data set is classed as cell-based. In outline:
as §1

For data set [1], the system named is UACC-257. Put plainly: Cytotoxicity against human UACC257 cells. The format is cell-based. Put shortly:
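NCI 60 human tumour cell line screen; five concentration levels (100, 10, 1.0, 0.1 and 0.01 μM), 48 h continuous drug exposure. Cell growth estimated by sulforhodamine B (SRB) protein staining. GI50 taken as the drug concentration giving a 50% reduction in net protein increase relative to control cells over the incubation.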

A further data set concerns SF-268. Put plainly: Anticancer activity against human SF268 cells after 48 hrs by sulforhodamine B assay. The data set is classed as functional. To be noted: SF-268, 48 h. In outline:
as §2

Data set [2] concerns UACC-257. Put plainly: Anticancer activity against human UACC257 cells after 48 hrs by sulforhodamine B assay. The format is functional. To be noted: UACC-257, 48 h. Put shortly:
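NCI 60-cell-line screen, second stage. Five concentration levels (100, 10, 1.0, 0.1 and 0.01 μM), 48 h continuous drug exposure. Cell growth was estimated by sulforhodamine B protein staining. GI50 is the concentration giving a 50% reduction in net protein increase relative to control cells over the drug incubation. Compounds entered this stage after an earlier single-dose screen.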

A further data set deals with RPMI-8226. Put plainly: Cytotoxicity against human RPMI8226 cells. The data set is classed as cell-based. Put shortly:
as §1

In a further data set the test system is A498. Put plainly: Cytotoxicity against human A498 cells. The format is cell-based. Put shortly: as §1

SMILES strings stand for the structures. Some results are limits rather than exact numbers.

For `Oc1ccc(Cc2ccc(O)c(C3CC(c4ccc(Cl)cc4)=NN3)c2)cc1C1CC(c2ccc(Cl)cc2)=NN1` (configuration not stated), the 50% lethal concentration (LC50) with NCI-H460, in the data set with 786-0, with SK-MEL-28, in the data set with UACC-257 [1], in the data set with RPMI-8226 and in the data set with A498 was over 100 µM throughout. Besides, the GI50 (as a rule, the concentration giving 50% growth inhibition) in the data set with CAKI-1 turned out to be 2.67 µM; in the data set with NCI/ADR-RES, 2.24 µM; with Hs-578T, 2.76 µM; in the data set on DU-145 it was 3.46 µM; with SF-268 it was 3.22 µM; in the data set on UACC-257 [2] it was 2.56 µM.
